pKi: −log10 of the molar value.
How the values were obtained:
Type in all cases: cell-based
[1] = biological target: 5-hydroxytryptamine receptor 7 (Homo sapiens, UniProt P34969); assay: Displacement of [3H]-LSD from human recombinant 5-HT7 receptor expressed in stable HEK cells after 90 mins by microbeta scintillation counting method; conditions: for Ki: read-out: pKi (converted)
In short: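 Run by NIMH Psychoactive Drug Screening Program. Otherwise, competition binding curves are generated and pKi is taken from a sigmoidal curve fit. Data are either triplicate measurements within one experiment, with the error from the fit, or the mean of repeated experiments, each run in triplicate.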

[2] = biological target: T1, Alpha-1D adrenergic receptor (Homo sapiens, UniProt P25100); assay: Displacement of [3H]-Prazosin from human recombinant adrenergic Alpha1D receptor expressed in cells after 90 mins by microbeta scintillation counting method
T1 sequence (P25100 whole entry): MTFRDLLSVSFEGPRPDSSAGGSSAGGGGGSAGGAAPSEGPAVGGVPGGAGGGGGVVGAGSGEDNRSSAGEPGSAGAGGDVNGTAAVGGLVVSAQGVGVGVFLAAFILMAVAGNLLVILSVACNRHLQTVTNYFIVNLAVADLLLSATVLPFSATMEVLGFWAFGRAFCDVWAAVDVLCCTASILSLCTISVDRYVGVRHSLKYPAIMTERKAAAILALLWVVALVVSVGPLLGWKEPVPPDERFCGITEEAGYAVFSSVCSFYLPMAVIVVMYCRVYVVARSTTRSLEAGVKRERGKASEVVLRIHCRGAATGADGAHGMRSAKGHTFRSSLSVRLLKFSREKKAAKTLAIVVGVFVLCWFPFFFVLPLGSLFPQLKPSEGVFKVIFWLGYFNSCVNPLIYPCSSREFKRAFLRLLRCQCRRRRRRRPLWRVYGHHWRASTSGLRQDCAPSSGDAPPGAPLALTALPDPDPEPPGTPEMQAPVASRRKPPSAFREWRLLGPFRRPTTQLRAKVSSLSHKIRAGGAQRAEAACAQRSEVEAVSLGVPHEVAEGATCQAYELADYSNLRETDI
In short: (§1)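 Radioligand binding was run by the NIMH Psychoactive Drug Screening Program. Compounds were first screened at 10 μM. Those giving ≥50% binding were taken to full competition curves. Ki is reported as pKi from a sigmoidal curve fit of triplicate measurements in a single experiment; the error is the curve-fit error.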

[3] = biological target: Beta-2 adrenergic receptor (Homo sapiens, UniProt P07550); assay: Displacement of [3H]-CGP12177 from human recombinant adrenergic Beta2 receptor expressed in Flp-In HEK cells after 90 mins by microbeta scintillation counting method
In short: (§2)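 Radioligand binding run by the NIMH Psychoactive Drug Screening Program. […] Otherwise Ki comes from sigmoidal curve fits of triplicate measurements in a single experiment, or is averaged over repeated experiments each run in triplicate.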

[4] = biological target: T2, 5-hydroxytryptamine receptor 3A (Homo sapiens) (UniProt P46098); assay: Displacement of [3H]-GR65630 from human recombinant 5-HT3 receptor expressed in HEKT cells at 10 uM after 90 mins by microbeta scintillation counting method relative to control; in short: as §2
T2 sequence (whole entry): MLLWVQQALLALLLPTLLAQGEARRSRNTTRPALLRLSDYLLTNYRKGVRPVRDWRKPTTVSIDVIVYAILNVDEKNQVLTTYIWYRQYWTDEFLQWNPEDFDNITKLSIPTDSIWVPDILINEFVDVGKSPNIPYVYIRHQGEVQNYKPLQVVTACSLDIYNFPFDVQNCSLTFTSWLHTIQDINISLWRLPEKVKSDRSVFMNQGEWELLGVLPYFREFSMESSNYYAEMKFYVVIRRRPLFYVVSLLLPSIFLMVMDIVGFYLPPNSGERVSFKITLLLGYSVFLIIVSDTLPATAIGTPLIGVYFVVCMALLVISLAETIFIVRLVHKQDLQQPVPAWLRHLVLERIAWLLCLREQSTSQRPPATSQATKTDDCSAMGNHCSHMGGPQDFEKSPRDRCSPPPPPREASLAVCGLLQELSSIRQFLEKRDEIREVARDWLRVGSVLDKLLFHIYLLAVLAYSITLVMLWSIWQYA

Histamine H4 receptor = Histamine H4 receptor (Homo sapiens, UniProt Q9H3N8); assay: Displacement of [3H]-Histamine from human recombinant histamine H4 receptor expressed in HEKT cells after 90 mins by microbeta scintillation counting method; in short: as §2
[5] = biological target: Sodium-dependent noradrenaline transporter (Homo sapiens, UniProt P23975); assay: Displacement of [3H]-Nisoxetine from human recombinant NET receptor expressed in stable HEK cells after 90 mins by microbeta scintillation counting method; in short: as §2
[6] = biological target: T3, Muscarinic acetylcholine receptor M4 (Homo sapiens, UniProt P08173); assay: Displacement of [3H]-QNB/[3H]-NMS from human recombinant Muscarinic acetylcholine M4 receptor expressed in stable CHO cells after 90 mins by microbeta scintillation counting method; in short: as §1
T3 sequence (P08173 whole entry): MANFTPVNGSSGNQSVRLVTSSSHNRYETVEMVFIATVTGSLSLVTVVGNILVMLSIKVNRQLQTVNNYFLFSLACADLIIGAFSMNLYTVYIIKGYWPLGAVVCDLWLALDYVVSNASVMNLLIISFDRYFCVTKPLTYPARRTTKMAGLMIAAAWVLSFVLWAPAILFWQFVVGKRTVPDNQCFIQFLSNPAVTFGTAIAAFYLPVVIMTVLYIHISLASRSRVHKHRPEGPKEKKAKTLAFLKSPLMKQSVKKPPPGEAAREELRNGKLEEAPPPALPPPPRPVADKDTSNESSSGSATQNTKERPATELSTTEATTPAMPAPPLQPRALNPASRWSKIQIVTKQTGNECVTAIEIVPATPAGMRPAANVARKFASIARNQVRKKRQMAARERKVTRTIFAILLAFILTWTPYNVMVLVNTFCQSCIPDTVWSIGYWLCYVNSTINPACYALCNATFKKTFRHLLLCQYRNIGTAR

[7] = biological target: T4, Alpha-2C adrenergic receptor (Homo sapiens) (UniProt P18825); assay: Displacement of [3H]-Rauwolscine from human recombinant adrenergic Alpha2C receptor expressed in stable MDCK cells at 10 uM after 90 mins by microbeta scintillation counting method relative to control
T4 sequence (whole entry): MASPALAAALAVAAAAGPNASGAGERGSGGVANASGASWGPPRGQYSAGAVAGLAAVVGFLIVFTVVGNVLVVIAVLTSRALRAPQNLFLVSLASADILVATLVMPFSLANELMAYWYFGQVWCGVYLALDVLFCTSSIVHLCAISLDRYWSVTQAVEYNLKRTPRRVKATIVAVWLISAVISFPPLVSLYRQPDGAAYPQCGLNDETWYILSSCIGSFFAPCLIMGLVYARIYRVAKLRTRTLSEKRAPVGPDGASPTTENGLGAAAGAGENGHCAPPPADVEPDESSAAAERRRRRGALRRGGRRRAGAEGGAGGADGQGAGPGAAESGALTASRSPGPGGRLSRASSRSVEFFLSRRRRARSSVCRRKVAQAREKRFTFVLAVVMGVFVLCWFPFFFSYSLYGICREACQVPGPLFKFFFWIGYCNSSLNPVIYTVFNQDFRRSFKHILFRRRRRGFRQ

[8] = biological target: 5-hydroxytryptamine receptor 2A (Homo sapiens, UniProt P28223); assay: Displacement of [3H]-Ketanserin from human recombinant 5-HT2A receptor transiently expressed in HEKT cells after 90 mins by microbeta scintillation counting method; in short: as §2
Sequence of 5-hydroxytryptamine receptor 2A (P28223 whole entry): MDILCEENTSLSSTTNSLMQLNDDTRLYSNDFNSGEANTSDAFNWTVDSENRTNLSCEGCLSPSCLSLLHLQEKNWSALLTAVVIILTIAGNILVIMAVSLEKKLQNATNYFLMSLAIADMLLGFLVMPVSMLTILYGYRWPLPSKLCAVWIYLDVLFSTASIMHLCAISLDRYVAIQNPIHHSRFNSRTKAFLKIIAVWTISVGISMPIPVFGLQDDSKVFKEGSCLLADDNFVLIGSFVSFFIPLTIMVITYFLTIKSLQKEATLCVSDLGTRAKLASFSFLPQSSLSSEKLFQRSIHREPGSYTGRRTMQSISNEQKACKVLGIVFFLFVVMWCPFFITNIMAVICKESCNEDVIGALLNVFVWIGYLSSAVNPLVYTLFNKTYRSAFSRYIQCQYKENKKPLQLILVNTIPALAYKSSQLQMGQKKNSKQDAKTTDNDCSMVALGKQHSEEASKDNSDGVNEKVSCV

Sequence of Beta-2 adrenergic receptor (P07550 whole entry): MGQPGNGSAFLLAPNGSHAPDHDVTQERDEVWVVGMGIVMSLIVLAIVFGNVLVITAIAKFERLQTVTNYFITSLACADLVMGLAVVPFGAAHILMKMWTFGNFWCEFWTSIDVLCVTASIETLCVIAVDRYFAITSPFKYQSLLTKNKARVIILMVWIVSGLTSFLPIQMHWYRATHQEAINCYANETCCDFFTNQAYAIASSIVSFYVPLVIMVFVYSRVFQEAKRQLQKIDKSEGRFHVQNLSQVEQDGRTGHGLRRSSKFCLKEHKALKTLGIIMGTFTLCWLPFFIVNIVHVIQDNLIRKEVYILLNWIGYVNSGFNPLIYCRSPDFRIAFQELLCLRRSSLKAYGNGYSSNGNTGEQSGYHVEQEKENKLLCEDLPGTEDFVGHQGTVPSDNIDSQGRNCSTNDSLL
Sequence of Sodium-dependent noradrenaline transporter (P23975 whole entry): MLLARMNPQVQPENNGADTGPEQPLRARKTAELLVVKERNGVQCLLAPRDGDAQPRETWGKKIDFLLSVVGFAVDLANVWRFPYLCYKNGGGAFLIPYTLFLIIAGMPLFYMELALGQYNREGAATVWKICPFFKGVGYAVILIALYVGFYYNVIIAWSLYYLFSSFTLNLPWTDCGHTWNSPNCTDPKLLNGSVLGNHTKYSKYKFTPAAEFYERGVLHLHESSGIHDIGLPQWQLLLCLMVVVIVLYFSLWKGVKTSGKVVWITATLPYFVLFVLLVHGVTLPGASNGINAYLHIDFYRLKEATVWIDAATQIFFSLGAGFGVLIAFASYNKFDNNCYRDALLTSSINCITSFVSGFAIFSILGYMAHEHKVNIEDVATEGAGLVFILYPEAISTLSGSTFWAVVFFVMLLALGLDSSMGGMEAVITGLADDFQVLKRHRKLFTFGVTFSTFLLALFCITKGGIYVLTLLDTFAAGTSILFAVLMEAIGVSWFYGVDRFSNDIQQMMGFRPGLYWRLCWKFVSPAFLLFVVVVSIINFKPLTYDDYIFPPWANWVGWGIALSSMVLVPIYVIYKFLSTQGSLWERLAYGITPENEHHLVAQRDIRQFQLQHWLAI
Sequence of 5-hydroxytryptamine receptor 7 (P34969 whole entry): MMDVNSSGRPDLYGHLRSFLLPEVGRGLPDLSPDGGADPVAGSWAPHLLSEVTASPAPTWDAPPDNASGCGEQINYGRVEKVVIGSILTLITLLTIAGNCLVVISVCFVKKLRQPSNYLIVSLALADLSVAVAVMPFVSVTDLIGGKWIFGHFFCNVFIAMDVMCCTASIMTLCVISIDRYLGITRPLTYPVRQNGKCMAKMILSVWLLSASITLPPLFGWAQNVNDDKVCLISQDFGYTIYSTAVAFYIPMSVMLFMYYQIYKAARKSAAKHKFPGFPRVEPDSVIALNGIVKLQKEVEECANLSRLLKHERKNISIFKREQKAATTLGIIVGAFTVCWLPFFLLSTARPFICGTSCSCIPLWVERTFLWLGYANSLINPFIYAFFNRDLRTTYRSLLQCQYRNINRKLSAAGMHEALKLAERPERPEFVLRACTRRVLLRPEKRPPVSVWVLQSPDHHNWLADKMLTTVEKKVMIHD

pKi ([1]; read-out: Ki) | Compound | Ki [1] [µM] | pKi [2] | pKi [3] | inhibition [4] [%] | pKi (Histamine H4 receptor) | pKi [5] | pKi [6] | inhibition [7] [%] | pKi [8]
– | COc1cc(OC)c2c(c1)OC[C@@]1(C)NCC[C@@H]21 (racemic) | 1.26 | < 5.00 | 6.24 | < 50 | < 5.00 | < 5.00 | < 5.00 | < 50 | –
8.20 | C[C@@]12CN(c3ccccc3)c3ccccc3[C@@H]1CCN2 (racemic) | – | 6.00 | < 5.00 | – | < 5.00 | 5.80 | < 5.00 | – | –
– | CC[C@H]1c2cc(OC)ccc2CC[C@@]1(C)N (racemic) | > 10 | < 5.00 | 5.30 | < 50 | < 5.00 | 5.60 | < 5.00 | < 50 | < 5.00
– | CC[C@H]1c2cc(C)ccc2OC[C@@]1(C)N (racemic) | > 10 | < 5.00 | < 5.00 | < 50 | < 5.00 | 6.50 | < 5.00 | < 50 | < 5.00
– | CC[C@H]1c2ccccc2N(c2ccccc2)C[C@@]1(C)N (racemic) | 1 | < 5.00 | < 5.00 | – | < 5.00 | 6.40 | < 5.00 | – | < 5.00
